Measured values taken from ChEMBL document CHEMBL5696442, “Discovery of type II inhibitors of TGFβ-activated kinase 1 (TAK1) and mitogen-activated protein kinase kinase kinase kinase 2 (MAP4K2)” (J Med Chem, 2015).

Experiments:
[1] = target: Mitogen-activated protein kinase 10 (Homo sapiens, UniProt P53779); assay: Inhibition of JNK3 Lys2 labeling site in human Huh-7 cell lysate at 1 uM by KiNativ Profiling analysis relative to control; type: subcellular
[2] = target: Mitogen-activated protein kinase 9 (Homo sapiens, UniProt P45984); assay: Inhibition of JNK2 Lys2 labeling site in human A-375 cells at 0.05 uM by KiNativ Profiling analysis relative to control; type: cell-based
[3] = target: T1, DNA-PK/Ku70/Ku85 (Homo sapiens) (UniProt P78527+P12956+P13010); assay: Inhibition of DNAPK ATP labeling site harbouring GHDEREHPFLVKGGEDLRQDQR in human A-375 cells at 5 uM by KiNativ Profiling analysis relative to control; type: cell-based
Outline: (§1)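 Live A375 melanoma cells were treated with compound at 0.5 or 5 μM, then lysed. Lysates were labeled with a lysine-reactive ATP or ADP-biotin probe. The read-out was protection of each kinase probe-labeling site from labeling, relative to control.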

[4] = target: RAC-beta serine/threonine-protein kinase (Homo sapiens) (UniProt P31751); assay: Inhibition of AKT2 ATP Loop labeling site in human A-375 cells at 0.5 uM by KiNativ Profiling analysis relative to control; type: cell-based
Outline: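 Live A375 melanoma cells were treated with compound at 5 or 0.5 μM, then lysed. The lysates were labeled with a lysine-reactive ATP or ADP-biotin probe. Kinase protection from probe labeling was measured by KiNativ.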

[5] = target: Serine/threonine-protein kinase 10 (Homo sapiens) (UniProt O94804); assay: Inhibition of LOK Lys1 labeling site harbouring NKETGALAAAKVIETK in human A-375 cells at 0.5 uM by KiNativ Profiling analysis relative to control; type: cell-based
[6] = target: T2, Phosphatidylinositol 4,5-bisphosphate 3-kinase catalytic subunit delta isoform (Homo sapiens) (UniProt O00329); assay: Inhibition of PIK3CD ATP labeling site in human A-375 cells at 0.05 uM by KiNativ Profiling analysis relative to control; type: cell-based
T2 sequence (whole entry): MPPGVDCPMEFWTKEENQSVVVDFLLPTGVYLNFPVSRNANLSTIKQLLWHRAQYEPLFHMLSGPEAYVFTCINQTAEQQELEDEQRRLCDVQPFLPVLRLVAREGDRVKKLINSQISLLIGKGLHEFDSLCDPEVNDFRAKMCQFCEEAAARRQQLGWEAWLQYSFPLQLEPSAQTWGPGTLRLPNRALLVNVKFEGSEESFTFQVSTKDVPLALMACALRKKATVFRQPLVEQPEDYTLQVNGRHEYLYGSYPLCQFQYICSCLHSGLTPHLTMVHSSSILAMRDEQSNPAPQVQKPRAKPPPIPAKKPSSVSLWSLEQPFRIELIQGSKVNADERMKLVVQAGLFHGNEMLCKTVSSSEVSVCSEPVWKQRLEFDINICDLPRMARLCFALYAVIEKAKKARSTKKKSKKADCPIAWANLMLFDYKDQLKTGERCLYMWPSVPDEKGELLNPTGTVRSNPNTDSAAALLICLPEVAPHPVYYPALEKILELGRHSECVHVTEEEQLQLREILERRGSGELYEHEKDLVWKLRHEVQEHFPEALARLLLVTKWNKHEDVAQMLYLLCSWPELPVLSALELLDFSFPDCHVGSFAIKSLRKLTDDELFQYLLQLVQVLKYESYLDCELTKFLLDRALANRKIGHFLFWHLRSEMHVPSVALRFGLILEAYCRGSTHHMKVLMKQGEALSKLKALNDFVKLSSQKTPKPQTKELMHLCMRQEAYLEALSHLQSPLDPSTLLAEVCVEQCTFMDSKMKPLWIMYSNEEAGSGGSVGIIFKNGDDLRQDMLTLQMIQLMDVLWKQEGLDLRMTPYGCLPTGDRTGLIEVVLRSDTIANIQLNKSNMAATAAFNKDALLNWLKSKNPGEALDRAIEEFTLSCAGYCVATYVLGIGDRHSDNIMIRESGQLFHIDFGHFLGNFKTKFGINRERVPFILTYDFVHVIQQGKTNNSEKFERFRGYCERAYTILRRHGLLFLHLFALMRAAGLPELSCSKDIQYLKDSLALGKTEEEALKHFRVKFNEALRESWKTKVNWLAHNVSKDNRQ

[7] = target: Serine/threonine-protein kinase Nek6 (Homo sapiens) (UniProt Q9HC98); assay: Inhibition of NEK6 Lys2 labeling site in human A-375 cells at 5 uM by KiNativ Profiling analysis relative to control; type: cell-based
[8] = target: T1, DNA-PK/Ku70/Ku85 (Homo sapiens); assay: Inhibition of DNAPK ATP labeling site harbouring EHPFLVKGGEDLR in human A-375 cells at 0.5 uM by KiNativ Profiling analysis relative to control; type: cell-based; outline: as §1
[9] = target: Protein kinase C alpha type (Homo sapiens) (UniProt P17252); assay: Inhibition of PKCa Lys2 labeling site in human A-375 cells at 0.05 uM by KiNativ Profiling analysis relative to control; type: cell-based
[10] = target: Proto-oncogene tyrosine-protein kinase Src (Homo sapiens, UniProt P12931); assay: Inhibition of SRC ACT labeling site in human A-375 cells at 0.5 uM by KiNativ Profiling analysis relative to control; type: cell-based
Chain of Proto-oncogene tyrosine-protein kinase Src (P12931 2-536 limits assumed): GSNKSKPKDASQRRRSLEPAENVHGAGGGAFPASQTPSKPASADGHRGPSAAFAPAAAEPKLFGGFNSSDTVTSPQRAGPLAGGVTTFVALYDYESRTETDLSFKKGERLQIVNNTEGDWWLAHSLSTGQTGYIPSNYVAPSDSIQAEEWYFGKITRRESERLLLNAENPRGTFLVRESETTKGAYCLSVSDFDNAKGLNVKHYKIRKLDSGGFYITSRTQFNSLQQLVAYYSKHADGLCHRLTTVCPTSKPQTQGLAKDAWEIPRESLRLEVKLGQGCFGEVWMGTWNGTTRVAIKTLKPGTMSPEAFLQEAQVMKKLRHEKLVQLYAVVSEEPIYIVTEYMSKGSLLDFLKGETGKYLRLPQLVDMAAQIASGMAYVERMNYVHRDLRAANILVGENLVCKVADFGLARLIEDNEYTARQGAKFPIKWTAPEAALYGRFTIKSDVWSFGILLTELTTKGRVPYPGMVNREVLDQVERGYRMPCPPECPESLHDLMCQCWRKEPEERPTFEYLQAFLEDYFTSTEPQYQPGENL

Chain of Serine/threonine-protein kinase Nek6 (Homo sapiens) (Q9HC98 whole entry): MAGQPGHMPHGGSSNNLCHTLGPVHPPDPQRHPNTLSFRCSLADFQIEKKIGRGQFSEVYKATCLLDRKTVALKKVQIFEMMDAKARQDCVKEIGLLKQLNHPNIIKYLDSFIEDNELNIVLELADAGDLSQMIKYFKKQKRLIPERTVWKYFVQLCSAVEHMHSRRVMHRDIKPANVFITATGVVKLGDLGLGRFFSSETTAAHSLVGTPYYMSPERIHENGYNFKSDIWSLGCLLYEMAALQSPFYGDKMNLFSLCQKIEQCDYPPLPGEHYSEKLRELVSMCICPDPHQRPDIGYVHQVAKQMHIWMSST
Chain of Mitogen-activated protein kinase 9 (P45984 whole entry, looked up): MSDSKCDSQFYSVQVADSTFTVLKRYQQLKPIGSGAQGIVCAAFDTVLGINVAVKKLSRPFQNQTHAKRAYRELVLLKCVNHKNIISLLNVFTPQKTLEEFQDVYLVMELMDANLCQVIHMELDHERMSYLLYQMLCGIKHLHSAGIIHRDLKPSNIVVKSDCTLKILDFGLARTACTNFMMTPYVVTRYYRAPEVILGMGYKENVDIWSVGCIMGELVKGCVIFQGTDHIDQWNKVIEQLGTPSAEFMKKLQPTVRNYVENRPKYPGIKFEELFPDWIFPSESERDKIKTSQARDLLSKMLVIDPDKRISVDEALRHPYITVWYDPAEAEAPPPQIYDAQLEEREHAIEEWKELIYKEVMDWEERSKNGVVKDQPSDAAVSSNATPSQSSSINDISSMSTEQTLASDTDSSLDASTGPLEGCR
Chain of RAC-beta serine/threonine-protein kinase (Homo sapiens) (P31751 whole entry): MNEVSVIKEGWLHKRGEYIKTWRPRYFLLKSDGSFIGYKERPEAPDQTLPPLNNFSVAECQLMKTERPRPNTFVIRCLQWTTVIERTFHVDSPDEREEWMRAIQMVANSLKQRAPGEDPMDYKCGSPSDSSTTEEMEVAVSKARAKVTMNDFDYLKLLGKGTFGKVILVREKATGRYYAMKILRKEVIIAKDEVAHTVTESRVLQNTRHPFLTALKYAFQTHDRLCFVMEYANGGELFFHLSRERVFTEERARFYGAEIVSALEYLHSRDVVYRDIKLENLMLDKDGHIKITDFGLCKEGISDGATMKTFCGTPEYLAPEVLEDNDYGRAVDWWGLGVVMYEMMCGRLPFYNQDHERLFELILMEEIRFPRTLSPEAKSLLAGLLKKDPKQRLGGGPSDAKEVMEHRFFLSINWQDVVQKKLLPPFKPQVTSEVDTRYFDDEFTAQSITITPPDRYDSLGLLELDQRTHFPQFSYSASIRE
Chain of Serine/threonine-protein kinase 10 (Homo sapiens) (O94804 whole entry, looked up, canonical isoform): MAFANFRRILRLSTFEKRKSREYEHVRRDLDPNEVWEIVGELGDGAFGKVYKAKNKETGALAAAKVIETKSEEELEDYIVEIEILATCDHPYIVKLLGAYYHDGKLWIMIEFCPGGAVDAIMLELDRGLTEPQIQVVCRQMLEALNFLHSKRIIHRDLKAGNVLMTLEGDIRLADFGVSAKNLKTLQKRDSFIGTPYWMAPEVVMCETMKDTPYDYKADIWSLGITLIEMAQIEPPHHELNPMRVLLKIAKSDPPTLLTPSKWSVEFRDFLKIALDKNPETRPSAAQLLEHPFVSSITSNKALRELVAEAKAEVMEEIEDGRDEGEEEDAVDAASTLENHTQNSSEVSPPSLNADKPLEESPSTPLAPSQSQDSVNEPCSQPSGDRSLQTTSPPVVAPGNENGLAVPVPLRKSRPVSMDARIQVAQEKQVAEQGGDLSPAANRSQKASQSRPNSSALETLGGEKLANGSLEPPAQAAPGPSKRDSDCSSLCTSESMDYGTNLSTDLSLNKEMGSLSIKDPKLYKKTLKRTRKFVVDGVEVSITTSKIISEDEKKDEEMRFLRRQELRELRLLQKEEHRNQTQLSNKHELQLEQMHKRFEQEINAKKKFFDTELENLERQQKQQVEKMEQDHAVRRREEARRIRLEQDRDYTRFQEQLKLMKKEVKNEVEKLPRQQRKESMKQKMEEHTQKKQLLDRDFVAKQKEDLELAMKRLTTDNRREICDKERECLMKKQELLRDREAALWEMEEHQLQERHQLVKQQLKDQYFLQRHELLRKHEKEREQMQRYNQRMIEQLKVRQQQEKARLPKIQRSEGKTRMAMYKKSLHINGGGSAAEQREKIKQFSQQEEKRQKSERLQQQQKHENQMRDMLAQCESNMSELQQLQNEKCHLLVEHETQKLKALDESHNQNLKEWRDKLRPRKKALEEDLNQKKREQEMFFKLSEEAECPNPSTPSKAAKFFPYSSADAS
Chain of Mitogen-activated protein kinase 10 (P53779 whole entry): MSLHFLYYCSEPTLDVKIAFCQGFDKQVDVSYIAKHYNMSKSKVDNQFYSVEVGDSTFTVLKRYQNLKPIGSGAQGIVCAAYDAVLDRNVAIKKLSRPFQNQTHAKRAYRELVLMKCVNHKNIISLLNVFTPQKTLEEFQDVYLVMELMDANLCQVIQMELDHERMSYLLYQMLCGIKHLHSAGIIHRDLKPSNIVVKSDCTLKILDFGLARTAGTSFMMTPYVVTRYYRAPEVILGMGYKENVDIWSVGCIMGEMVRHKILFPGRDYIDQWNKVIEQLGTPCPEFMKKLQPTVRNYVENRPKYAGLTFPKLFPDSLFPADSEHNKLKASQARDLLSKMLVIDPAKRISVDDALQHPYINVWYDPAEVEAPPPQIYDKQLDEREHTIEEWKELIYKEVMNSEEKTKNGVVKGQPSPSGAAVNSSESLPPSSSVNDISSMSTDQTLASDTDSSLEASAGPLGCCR

Structure (SMILES) | inhibition [1] [%] | inhibition [2] [%] | inhibition [3] [%] | inhibition [4] [%] | inhibition [5] [%] | inhibition [6] [%] | inhibition [7] [%] | inhibition [8] [%] | inhibition [9] [%] | inhibition [10] [%]
CNc1cc(Oc2cc(C(=O)Nc3cc(N4CCN(C)CC4)cc(C(F)(F)F)c3)ccc2C)ncn1 | 7 |  |  |  |  |  |  |  |  | 
CCN1CCN(Cc2ccc(NC(=O)c3ccc(C)c(/C=C/c4cnc5[nH]ccc5c4OC)c3)cc2C(F)(F)F)CC1 |  | 23.9 | -4.9 | 25.1 | 61.8 | 24.3 | 3.1 | 13.8 | 58 | 72.6
CNc1cc(Oc2cc(C(=O)Nc3cc(-n4cnc(C)c4)cc(C(F)(F)F)c3)ccc2C)ncn1 | 18.4 |  |  |  |  |  |  |  |  | 
CCN1CCN(Cc2ccc(NC(=O)c3ccc(C)c(Oc4ccnc5[nH]ccc45)c3)cc2C(F)(F)F)CC1 |  | 50.3 | 9.9 | -1.8 | 74.7 | 4.1 | 6.4 | 3.2 | 45.3 | 36.5
